# According to ChEMBL document CHEMBL2331548, “Identification of N-acyl 4-(3-pyridonyl)phenylalanine derivatives and their orally active prodrug esters as dual acting α4β1 and α4β7 receptor antagonists” (Bioorg Med Chem Lett, 2013):
# Key:
# [1] = biological target: Integrin alpha-4/beta-7 (Homo sapiens) (UniProt P13612+P26010); test: Inhibition of human MAdCAM1 binding to integrin alpha4beta7 receptor in human RPMI 8866 cells labeled with Calcein AM relative to RO0270608; type: cell-based
# Procedure, shortened: (§1)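 Serially diluted compound tested for blocking adhesion of Calcein AM-labelled cells to recombinant human counter-ligand: RAMOS cells on VCAM-1 (α4β1) and RPMI 8866 cells on MAdCAM-1 (α4β7). Cells activated beforehand in Mn2+-containing binding buffer for maximal activation. IC50 taken from fluorescence; RO0270608 run on every plate, and relative potency expressed as fold versus this control because cell activity drifted with passage.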
# [2] = biological target: T1, Integrin alpha-4/beta-1 (Homo sapiens, UniProt P05556+P13612); test: Inhibition of human VCAM1 binding to integrin alpha4beta1 receptor in human Ramos cells labeled with Calcein AM relative to RO0270608; type: cell-based; procedure, shortened: as §1
# [3] = biological target: T1, Integrin alpha-4/beta-1; test: Inhibition of human VCAM1 binding to integrin alpha4beta1 receptor in human Ramos cells labeled with Calcein AM; type: cell-based; procedure, shortened: as §1
# [4] = biological target: T2, Integrin alpha-4/beta-7 (Homo sapiens, UniProt P13612+P26010); test: Inhibition of human MAdCAM1 binding to integrin alpha4beta7 receptor in human RPMI 8866 cells labeled with Calcein AM; type: cell-based; procedure, shortened: as §1
# T2 sequence (P13612 whole entry): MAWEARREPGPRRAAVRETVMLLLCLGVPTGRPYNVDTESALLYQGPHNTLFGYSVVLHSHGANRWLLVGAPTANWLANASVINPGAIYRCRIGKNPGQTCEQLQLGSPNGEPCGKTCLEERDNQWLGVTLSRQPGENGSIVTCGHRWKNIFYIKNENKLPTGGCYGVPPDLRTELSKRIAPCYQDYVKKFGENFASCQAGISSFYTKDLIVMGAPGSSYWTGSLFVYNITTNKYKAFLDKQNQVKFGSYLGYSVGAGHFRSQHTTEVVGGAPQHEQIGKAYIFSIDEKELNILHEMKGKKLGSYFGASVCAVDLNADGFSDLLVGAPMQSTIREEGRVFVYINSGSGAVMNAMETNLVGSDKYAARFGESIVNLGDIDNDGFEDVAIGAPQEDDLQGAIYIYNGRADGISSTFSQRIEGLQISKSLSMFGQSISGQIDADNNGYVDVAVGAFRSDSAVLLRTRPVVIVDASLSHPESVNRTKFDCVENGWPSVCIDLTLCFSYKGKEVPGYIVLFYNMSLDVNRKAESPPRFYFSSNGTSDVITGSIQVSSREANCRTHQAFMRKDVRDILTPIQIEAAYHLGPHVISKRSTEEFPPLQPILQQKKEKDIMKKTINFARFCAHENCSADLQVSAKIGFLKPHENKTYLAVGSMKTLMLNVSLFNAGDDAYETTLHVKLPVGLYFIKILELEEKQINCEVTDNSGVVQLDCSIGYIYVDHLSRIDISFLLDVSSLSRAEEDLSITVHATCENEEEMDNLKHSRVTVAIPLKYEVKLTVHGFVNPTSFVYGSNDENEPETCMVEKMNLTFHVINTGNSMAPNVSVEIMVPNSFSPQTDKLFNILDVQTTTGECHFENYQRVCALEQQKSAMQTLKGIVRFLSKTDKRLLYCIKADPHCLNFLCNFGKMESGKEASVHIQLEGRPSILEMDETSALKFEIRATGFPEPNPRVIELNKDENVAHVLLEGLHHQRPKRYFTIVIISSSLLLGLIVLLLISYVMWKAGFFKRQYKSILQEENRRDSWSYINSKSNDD
# T2 sequence (P26010 whole entry): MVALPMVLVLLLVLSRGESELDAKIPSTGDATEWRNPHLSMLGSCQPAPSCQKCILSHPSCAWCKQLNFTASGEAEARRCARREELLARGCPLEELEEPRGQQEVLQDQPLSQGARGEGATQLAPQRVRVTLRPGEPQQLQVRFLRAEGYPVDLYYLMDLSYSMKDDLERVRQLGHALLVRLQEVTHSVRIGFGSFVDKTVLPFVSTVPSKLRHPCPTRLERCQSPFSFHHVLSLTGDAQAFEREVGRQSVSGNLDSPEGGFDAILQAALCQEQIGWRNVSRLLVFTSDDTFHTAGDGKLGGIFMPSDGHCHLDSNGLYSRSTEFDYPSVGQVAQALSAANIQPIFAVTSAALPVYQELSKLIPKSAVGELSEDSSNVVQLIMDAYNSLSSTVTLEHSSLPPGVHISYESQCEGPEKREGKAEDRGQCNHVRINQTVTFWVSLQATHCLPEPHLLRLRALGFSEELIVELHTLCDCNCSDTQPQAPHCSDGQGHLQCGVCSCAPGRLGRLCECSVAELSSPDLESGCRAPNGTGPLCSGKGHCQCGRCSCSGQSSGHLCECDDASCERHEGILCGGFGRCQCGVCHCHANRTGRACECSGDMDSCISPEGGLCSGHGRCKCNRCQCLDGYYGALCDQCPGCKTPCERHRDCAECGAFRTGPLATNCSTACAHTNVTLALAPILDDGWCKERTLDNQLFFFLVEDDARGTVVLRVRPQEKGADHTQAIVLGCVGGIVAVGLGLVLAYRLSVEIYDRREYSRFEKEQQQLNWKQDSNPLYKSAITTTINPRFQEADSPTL
# [5] = Stability in simulated intestinal fluid at pH 7.5 assessed as half life; type: physicochemical; conditions: for Stability: simulated gi fluid; for half-life: simulated intestinal fluid
# [6] = Solubility in simulated gastric fluid at pH 2.0; type: physicochemical
# [7] = Apparent permeability across human Caco2 cells; type: ADME, cell-based; conditions: Caco-2
# [8] = biological target: hERG (KCNH2) (Homo sapiens, UniProt Q12809); test: Inhibition of human ERG
# [9] = Oral bioavailability in rat; type: ADME, organism-based; conditions: in vivo
# [10] = Solubility in simulated intestinal fluid at pH 7.5; type: physicochemical
# [11] = Stability in plasma (unknown origin) assessed as unchanged prodrug level; type: ADME, cell-free
# [12] = simulated gi fluid, BLD = below limit of detection
# [13] = simulated gastric fluid, read-out: solubility
# T1 sequence (P05556 whole entry, one chain of several): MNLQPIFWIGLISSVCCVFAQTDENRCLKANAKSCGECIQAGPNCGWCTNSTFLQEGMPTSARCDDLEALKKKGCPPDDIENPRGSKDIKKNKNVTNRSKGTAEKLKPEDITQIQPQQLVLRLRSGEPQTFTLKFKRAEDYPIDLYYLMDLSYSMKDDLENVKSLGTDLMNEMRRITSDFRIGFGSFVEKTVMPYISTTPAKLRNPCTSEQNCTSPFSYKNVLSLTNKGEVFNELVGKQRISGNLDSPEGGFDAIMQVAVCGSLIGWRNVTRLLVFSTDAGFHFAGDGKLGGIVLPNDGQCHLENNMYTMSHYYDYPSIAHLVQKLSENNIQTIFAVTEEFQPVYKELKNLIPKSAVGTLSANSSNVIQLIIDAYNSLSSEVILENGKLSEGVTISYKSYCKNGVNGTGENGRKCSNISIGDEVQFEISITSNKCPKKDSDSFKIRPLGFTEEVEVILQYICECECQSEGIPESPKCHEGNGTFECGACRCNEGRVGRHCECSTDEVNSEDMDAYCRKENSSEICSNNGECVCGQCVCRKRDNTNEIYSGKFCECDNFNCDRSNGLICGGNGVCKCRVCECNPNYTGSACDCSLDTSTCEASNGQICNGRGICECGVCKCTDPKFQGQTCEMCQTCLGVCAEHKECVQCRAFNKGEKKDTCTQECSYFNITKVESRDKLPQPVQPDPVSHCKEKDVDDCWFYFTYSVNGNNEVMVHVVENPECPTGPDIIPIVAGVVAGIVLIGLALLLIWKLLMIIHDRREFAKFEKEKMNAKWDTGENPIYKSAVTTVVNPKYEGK
# hERG (KCNH2), sequence (Q12809 whole entry): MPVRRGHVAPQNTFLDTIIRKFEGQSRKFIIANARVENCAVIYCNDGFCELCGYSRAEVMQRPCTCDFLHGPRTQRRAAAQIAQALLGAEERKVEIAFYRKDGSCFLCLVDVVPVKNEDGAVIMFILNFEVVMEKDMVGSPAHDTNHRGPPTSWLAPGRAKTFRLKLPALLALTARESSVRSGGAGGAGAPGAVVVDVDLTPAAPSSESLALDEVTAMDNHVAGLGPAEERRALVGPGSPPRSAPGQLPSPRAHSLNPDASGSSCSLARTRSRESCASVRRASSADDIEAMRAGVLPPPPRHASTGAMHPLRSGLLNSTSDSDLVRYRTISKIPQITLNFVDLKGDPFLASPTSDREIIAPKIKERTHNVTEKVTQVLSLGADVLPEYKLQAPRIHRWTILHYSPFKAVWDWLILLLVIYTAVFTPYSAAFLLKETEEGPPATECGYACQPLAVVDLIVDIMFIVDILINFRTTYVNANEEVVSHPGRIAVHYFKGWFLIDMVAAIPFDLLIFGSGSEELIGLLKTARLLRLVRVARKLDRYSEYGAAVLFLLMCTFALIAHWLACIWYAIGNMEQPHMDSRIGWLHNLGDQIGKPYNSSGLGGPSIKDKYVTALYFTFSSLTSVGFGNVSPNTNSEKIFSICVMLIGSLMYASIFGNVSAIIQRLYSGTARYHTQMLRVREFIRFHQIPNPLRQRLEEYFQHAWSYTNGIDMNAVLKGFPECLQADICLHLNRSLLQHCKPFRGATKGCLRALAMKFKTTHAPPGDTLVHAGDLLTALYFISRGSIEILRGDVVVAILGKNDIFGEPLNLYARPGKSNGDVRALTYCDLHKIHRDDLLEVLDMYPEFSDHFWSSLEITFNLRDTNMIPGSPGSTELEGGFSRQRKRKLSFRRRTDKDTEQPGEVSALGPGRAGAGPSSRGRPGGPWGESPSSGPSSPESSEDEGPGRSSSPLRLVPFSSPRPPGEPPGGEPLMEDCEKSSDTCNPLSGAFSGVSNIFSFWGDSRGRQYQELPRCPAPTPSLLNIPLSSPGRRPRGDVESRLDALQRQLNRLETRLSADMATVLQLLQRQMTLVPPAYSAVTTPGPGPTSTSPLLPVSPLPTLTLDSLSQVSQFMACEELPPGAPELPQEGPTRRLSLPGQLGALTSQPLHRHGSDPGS
Compound,Ratio IC50 [1],Ratio IC50 [2],IC50 [3] [nM],IC50 [4] [nM],Papp [7] [×10⁻⁶ cm/s],other results
Cc1cc(C(F)(F)F)c(-c2ccc(C[C@H](NC(=O)c3c(Cl)cccc3Cl)C(=O)O)cc2)c(=O)[nH]1,0.65,0.08,820,810,–,–
Cc1cc(C(F)(F)F)c(-c2ccc(C[C@H](NC(=O)c3c(Cl)cccc3Cl)C(=O)O)cc2)c(=O)n1CC1CC1,0.34,0.03,463,1230,–,–
Cc1cc(C(F)(F)F)c(-c2ccc(C[C@H](NC(=O)c3c(Cl)cccc3Cl)C(=O)OCC(C)C)cc2)c(=O)n1C,–,–,–,–,32.5,"Stability [5]: Stable; solubility [6, 12]: BLD"
CCN(CC)CCOC(=O)[C@H](Cc1ccc(-c2c(C(F)(F)F)cc(C)n(C)c2=O)cc1)NC(=O)c1c(Cl)cccc1Cl,–,–,–,–,9.6,"half-life [5]: 0.5 h; solubility [6, 13]: > 5000 µg/mL; IC20 [8]: 11700 nM; bioavailability [9]: 12%"
COCCOC(=O)[C@H](Cc1ccc(-c2c(C(F)(F)F)cc(C)n(C)c2=O)cc1)NC(=O)c1c(Cl)cccc1Cl,–,–,–,–,49.9,"Stability [5]: Stable; solubility [6, 12]: BLD"
COCCCOC(=O)[C@H](Cc1ccc(-c2c(C(F)(F)F)cc(C)n(C)c2=O)cc1)NC(=O)c1c(Cl)cccc1Cl,–,–,–,–,22.8,bioavailability [9]: 2%
Cc1cccc(Cl)c1C(=O)N[C@@H](Cc1ccc(-c2cccn(C)c2=O)cc1)C(=O)O,0.46,0.03,582,687,–,–
Cc1cccc(C(C)C)c1C(=O)N[C@@H](Cc1ccc(-c2c(C(F)(F)F)cc(C)n(C)c2=O)cc1)C(=O)O,0.23,0.36,366,1290,–,–
Cc1ccn(C)c(=O)c1-c1ccc(C[C@H](NC(=O)c2c(Cl)cccc2Cl)C(=O)O)cc1,1.6,0.37,90,179,–,–
Cc1cc(C(F)(F)F)c(-c2ccc(C[C@H](NC(=O)c3c(Cl)cccc3Cl)C(=O)OCC(=O)N(C)C)cc2)c(=O)n1C,–,–,–,–,6.3,"Stability [5]: Stable; solubility [6, 13]: 0.8 µg/mL; solubility [10]: 0.7 µg/mL"
Cc1cc(C(F)(F)F)n(C)c(=O)c1-c1ccc(C[C@H](NC(=O)c2c(Cl)cccc2Cl)C(=O)O)cc1,2.2,0.11,269,126,–,–
COc1ccc(Br)c(C(=O)N[C@@H](Cc2ccc(-c3cccn(C)c3=O)cc2)C(=O)O)c1,–,–,419,–,–,–
Cc1cc(C(F)(F)F)c(-c2ccc(C[C@H](NC(=O)c3c(Cl)cccc3Cl)C(=O)OCCN3CCOCC3)cc2)c(=O)n1C,–,–,–,–,16.2,"Stability [11]: Stable; half-life [5]: 4 h; solubility [6, 13]: > 13000 µg/mL; IC20 [8]: 11000 nM; bioavailability [9]: 15%; solubility [10]: 200 µg/mL"
Cc1cccc(Cl)c1C(=O)N[C@@H](Cc1ccc(-c2c(C)cc(C(F)(F)F)n(C)c2=O)cc1)C(=O)O,2.6,0.06,267,160,–,–
Cc1cc(C(F)(F)F)c(-c2ccc(C[C@H](NC(=O)c3c(Cl)cccc3Cl)C(=O)O)cc2)c(=O)n1Cc1ccccc1,0.96,0.12,560,600,–,–
COCCC1(C(=O)N[C@@H](Cc2ccc(-c3c(C(F)(F)F)cc(C)n(C)c3=O)cc2)C(=O)O)CCCC1,0.54,0.75,140,671,–,–
CC(=O)OC(C)OC(=O)[C@H](Cc1ccc(-c2c(C(F)(F)F)cc(C)n(C)c2=O)cc1)NC(=O)c1c(Cl)cccc1Cl (stereo partly specified),–,–,–,–,27.5,Stability [5]: Stable; bioavailability [9]: 17%; solubility [10]: 4 µg/mL
CCCOC(=O)[C@H](Cc1ccc(-c2c(C(F)(F)F)cc(C)n(C)c2=O)cc1)NC(=O)c1c(Cl)cccc1Cl,–,–,–,–,52.6,"Stability [5]: Stable; solubility [6, 12]: BLD"
Cc1cccc(Cl)c1C(=O)N[C@@H](Cc1ccc(NC(=O)c2c(Cl)cccc2Cl)cc1)C(=O)O,–,–,10,43,–,–
Cc1cccc(Cl)c1C(=O)N[C@@H](Cc1ccc(-c2c(C(F)(F)F)cc(C)n(C)c2=O)cc1)C(=O)O,3.5,0.47,48,154,–,–
Cc1cccc(Cl)c1C(=O)N[C@@H](Cc1ccc(-c2c(C)ccn(C)c2=O)cc1)C(=O)O,0.68,0.23,226,363,–,–
CCn1c(C)cc(C(F)(F)F)c(-c2ccc(C[C@H](NC(=O)c3c(Cl)cccc3Cl)C(=O)O)cc2)c1=O,1.9,0.4,112,61,–,–
Cc1cc(C(F)(F)F)c(-c2ccc(C[C@H](NC(=O)c3c(Cl)cccc3Cl)C(=O)OCC(O)CO)cc2)c(=O)n1C (stereo partly specified),–,–,–,–,1.8,"Stability [11]: Stable; Stability [5]: Stable; solubility [6, 13]: 190 µg/mL; bioavailability [9]: 6%; solubility [10]: 140 µg/mL"
Cc1cc(C(F)(F)F)c(-c2ccc(C[C@H](NC(=O)c3c(Cl)cccc3Cl)C(=O)OCC3CCOC3)cc2)c(=O)n1C (stereo partly specified),–,–,–,–,76.4,"Stability [5]: Stable; solubility [6, 13]: 0.03 µg/mL; solubility [10]: 0.03 µg/mL"
CCc1cccc(C)c1C(=O)N[C@@H](Cc1ccc(-c2c(C(F)(F)F)cc(C)n(C)c2=O)cc1)C(=O)O,0.7,0.41,225,767,–,–
